# The entries come from a sample that favours hits as a whole.
# H69AR inhibit: growth inhibitors of human H69AR lung tumor cells; H69AR lung tumor viability, ATP luminescence, 72 h; stronger effect = lower value; viability, % at 10 µM; 6% of 85,000 active;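 active = viability at or below 40%; inactive = viability above 40%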;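 also: multidrug resistant small cell line overexpressing MRP-1 efflux transporter; 100% = mean luminescence of untreated control wells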
# bCat KO growth: beta-catenin-lacking colon tumor cell growth suppression | HCT116 beta-catenin knockout viability, CellTiter-Glo, 60 h; stronger effect = lower value | viability, % at 10 µM | 1.5% of 140,000 active;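 active = viability at or under a set limit, the compound median less 4 SD, cut at about 6% in these data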;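 also: 0% = Hyamine 1622 control at 20 µM and 100% = untreated cell control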
# PTEN del growth: PTEN-deleted cell growth suppression; HCT116 PTEN-null viability, CellTiter-Glo, 60 h; stronger effect = lower value; viability, % at 10 µM; 1.2% of 140,000 active;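 active = viability at or below a set limit, 4 SD under the median of all tested compounds, cut at about 3.7% in these data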;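 also: PTEN knockout HCT116 line with beta catenin targeted HCT116 as companion control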
# Fibroblast inh: blocks proliferation of human lung fibroblasts. LL 47 human lung fibroblast viability, ATP luminescence; stronger effect = lower value. viability, % at 10 µM. 1.1% of 85,000 active;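 active = viability at or below 50% in the single dose screen; inactive = viability above 50%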;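 also: compound exposure lasted 72 h before the ATP readout; 100% = median luminescence of untreated cell-only wells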
#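 Material: human LL 47 lung fibroblast cells; quantity: 1,150 cells/well; medium: IMEM plus 15% FBS; doses: 0.1% DMSO in all compound wells; timing: overnight attachment after seeding, then 72 h compound exposure at 37 °C; detection: CellTiter-Glo luminescence; measure: % viability of median cell-only signal; controls: cell-only wells, no compound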
# HUVEC prolif 384: inhibitors of human endothelial cell proliferation | HUVEC proliferation, CellTiter-Glo luminescence, 72 h; stronger effect = lower value | viability, % at 10 µM (by protocol) | 1.1% of 86,000 active;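 active = viability at or below 30%; inactive = viability above 30%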;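 also: 100% = median luminescence of DMSO-only cell control wells on each plate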
# The depositor's hits bear a star; x = not tested or not shown.
SMILES,H69AR inhibit,bCat KO growth,PTEN del growth,Fibroblast inh,HUVEC prolif 384
Nc1c(-c2cccc([N+](=O)[O-])c2)nc2ccccn12,x,79,85,x,x
CCOC(=O)c1c(C)c(C(=O)Nc2cc(F)ccc2F)c(C)n1C,20*,30,28,66,55
O=C(Nc1nc2cc3c(cc2s1)OCO3)C1=COCCO1,26*,45,48,80,50
COc1ccccc1-c1nnc(NC(=O)c2ccc(S(=O)(=O)N(C)Cc3ccccc3)cc2)o1,22*,22,18,67,17*
CCOc1ccc(C2NC(=O)C(C#N)=C(S)N2c2ccc(OC)cc2)cc1OC (configuration not stated),96,93,95,97,106
CNc1ccccc(-c2ccc3ccccc3n2)c1=O,x,60,70,x,x
Cc1sc2ncnc(Nc3ccccc3)c2c1C,75,97,91,97,80
Cc1ccccc1-n1nc2c(c1NC(=O)c1cc3ccccc3oc1=O)CS(=O)C2 (configuration not stated),90,96,93,101,92
O=C(COC(=O)c1ccncc1)Nc1cc(Cl)c(Cl)cc1Cl,91,100,98,101,104
CC(NC(=O)Cn1ncc(Cl)c(Cl)c1=O)C12CC3CC(CC(C3)C1)C2 (configuration not stated),x,1.2*,1.4*,x,x
O=C1CC(c2cc([N+](=O)[O-])ccc2Cl)c2c(ccc3ccccc23)N1 (configuration not stated),x,67,68,x,x
COc1ccccc1NC1=C(N2CCCCC2)C(=O)c2ccccc2C1=O,x,3.1*,5,x,x
O=c1oc2ccccc2cc1-c1nnc(-c2cccc(Br)c2)o1,38*,x,x,107,99
O=C1C(N2CCOCC2)=C(n2nnc3ccccc32)C(=O)c2ccccc21,1.4*,2.0*,2.1*,2.4*,2.2*
O=C(NC1CC1)C1CCCN1S(=O)(=O)c1ccc2ccccc2c1 (configuration not stated),18*,99,106,95,78
O=S(=O)(c1ccc(N2CCC(c3ccc(Cl)cc3)=N2)cc1)N(CCO)CCO,13*,79,80,88,47
O=[N+]([O-])c1ccc2c(c1)C(N1CCOCC1)/C(=C/COc1ccc(Cl)cc1Cl)O2 (configuration not stated),x,97,97,x,x
O=C1Nc2ccccc2SC(c2ccccc2)C1O (configuration not stated),95,98,103,93,92
Cc1ccc(C2=NN(CCC(=O)NCc3ccc4c(c3)OCO4)C(=O)CC2)cc1,x,79,84,x,x
O=C(Cc1nc(=O)c2ccccc2s1)Nc1ccccc1,x,104,97,x,x
CC1CCc2cc(F)ccc2N1S(=O)(=O)c1ccc(Cl)nc1 (configuration not stated),x,69,68,x,x
O=S(=O)(Nc1ncn[nH]1)c1ccc(Cl)cc1,93,97,94,100,96
COc1cc(C(=O)Oc2c(CN3CCOCC3)cc(Cl)c3cccnc23)cc(OC)c1OC,2.1*,2.4*,1.5*,4.7*,82
COC(=O)CC(=O)CSc1nc2c(cc1C#N)CCCCC2,81,106,99,101,82
Cc1cc(C)c2c3c(sc2n1)C1(CCSCC1)C(C#N)=C(N)O3,x,77,80,x,x
SMILES,H69AR inhibit,bCat KO growth,PTEN del growth,Fibroblast inh,HUVEC prolif 384
COc1cc2nc(SCC(=O)NC3CC3)n(CCC3=CCCCC3)c(=O)c2cc1OC,34*,x,x,76,25*
c1ccc(-c2csc3ncnc(N4CCc5ccccc5C4)c23)cc1,x,57,60,x,x
COc1cc(-c2nnc3sc(-c4cccs4)nn23)cc(OC)c1OC,21*,4.0*,3.0*,54,80
Cc1ccc(S(=O)(=O)NC(C(=O)Oc2cc3oc(=O)cc(C)c3cc2Cl)C(C)C)cc1 (configuration not stated),x,92,104,x,x
Cc1cc(NCCCN2CCOCC2)n2ncc(-c3ccc(Cl)cc3)c2n1,24*,64,66,46*,63
COc1cccc(-c2nc(CS(=O)(=O)CC(=O)NCCC(C)C)c(C)o2)c1,x,92,93,x,x
O=S(=O)(c1ccc(Oc2ncnc3scc(-c4ccccc4)c23)cc1)N1CCOCC1,37*,54,42,88,86
CC1(C)Cc2nc3sc4c(SCC(=O)NCc5ccco5)ncnc4c3cc2CO1,26*,106,97,62,75
N=c1c2c(-c3ccccc3)c(-c3ccccc3)n(Cc3ccco3)c2ncn1CCN1CCOCC1,36*,1.2*,1.6*,47*,18*
S=C(Nc1ccccc1)Nc1ccc(OCc2ccc(Cl)cc2Cl)cc1,x,86,78,x,x
O=C(N=Nc1c(O)n(Cc2ccccc2)c2ccccc12)c1cc2ccccc2cc1O,x,1.7*,1.5*,x,x
COC(=O)c1ccc(Oc2cc(C)nc(SC)n2)cc1,30*,15,19,58,57
COc1cc(C(=O)Nc2nc(OC)c(-c3ccccc3)c(OC)n2)cc(OC)c1OC,32*,88,92,85,64
CN(CCC#N)C(=O)COC(=O)c1ccc(CNS(=O)(=O)c2ccc(F)c(Cl)c2)cc1,x,91,101,x,x
O=c1oc2ccccc2c(Nc2ccc3ccccc3c2)c1[N+](=O)[O-],19*,46,35,90,59
Cc1ccccc1-n1nc2c(c1NC(=O)c1cc3ccccc3oc1=O)CS(=O)(=O)C2,4.2*,99,90,88,92
CCN(CC)c1ccc2cc(-c3nnc(-c4ccccc4)o3)c(=O)oc2c1,22*,22,15,72,57
COc1ccc(/C=N/NC(=O)c2ccc3ccccc3c2)cc1OS(=O)(=O)c1ccc(NC(C)=O)cc1,x,14,14,x,x
CCC(Sc1nc2cc3c(cc2c(=O)n1Cc1ccco1)OCO3)C(=O)Nc1ccccc1OC (configuration not stated),7.6*,6,20,55,25*
Cc1cc(C)c(O)c(-c2cc(C(=O)Nc3ccc(S(=O)(=O)N4CCOCC4)cc3)[nH]n2)c1,9.2*,2.3*,1.2*,41*,36
O=C(/C=C/c1cccs1)Nc1cccc(NC(=O)/C=C/c2cccs2)n1,x,36,29,x,x
Cc1ccc(N2C(N)=C(C#N)C(c3ccsc3)C3=C2CC(C)(C)CC3=O)cc1 (configuration not stated),48,75,76,87,84
CC(C)C1O/C(=N/C(=O)Nc2ccc(Cl)c(Cl)c2)NC1=O (configuration not stated),11*,72,58,88,55
Cc1ccc2c(C)ccc(O)c2n1,29*,36,55,89,17*
Cc1cccc(OCCC(=O)NCC(=O)Nc2cccc(C)c2C)c1,x,91,91,x,x
OC(Cn1cncn1)(c1ccccc1)c1ccccc1,89,103,88,99,93
CCOCCCNS(=O)(=O)c1cc(Br)cc2c1N(C(=O)C1CC1)CC2,87,98,97,106,105

# Screening data deposited in PubChem by SRMLSC.
